# According to ChEMBL document CHEMBL4257452, “A mini-library system to investigate non-essential residues of lipid-phosphatidylserine (PS) binding peptide-peptoid hybrid PPS1” (Medchemcomm, 2017):
# Active and inactive are the calls of the source. No cut-off for these calls is given here. Starred links: 1 amine or outer side, 2 acyl side, 3 side chain; linkers in the order of their positions; H or OH if unused. Positions of bridges follow the written chain, without caps; N, C: chain ends. Non-standard residues stand in square brackets, D forms with d. Residues, ends and D or L forms follow the SMILES beside them. Chains are numbered I, II in the order given. N(3,4-(MeO)2phenethyl)Gly = COc1ccc(CCNCC(=O)O)cc1OC; Gly(N-CH2CH2C6H4-4Cl) = O=C(O)CNCCc1ccc(Cl)cc1; Gly(N-piperonyl) = O=C(O)CNCc1ccc2c(c1)OCO2; Gly(Nα-4-Cl-benzyl) = O=C(O)CNCc1ccc(Cl)cc1; N(4-MeOBn)Gly = COc1ccc(CNCC(=O)O)cc1; N(CH2CH2NHAc)Gly = CC(=O)NCCNCC(=O)O; X3 = CC(c1ccccc1)N(CC(=O)[*:2])[*:1]; Gly(NCH2CH2Ph) = O=C(O)CNCCc1ccccc1; Gly(N-propargyl) = C#CCNCC(=O)O; Gly(N-cPent) = O=C(O)CNC1CCCC1; NAllylGly = C=CCNCC(=O)O; Nme = COCCNCC(=O)O
# System: HCC4017
# Assay: Cytotoxicity against human HCC4017 cells assessed as reduction in cell viability at 20 uM after 24 hrs by MTS assay
# Assay type: functional, cell-based
# Summary of the method: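 HCC4017 cells (RPMI, 5% FBS) and HBEC-3KT normal lung cells (KSFM with recombinant human EGF and bovine pituitary extract) were plated at 10 000 cells/well in triplicate and left to adhere overnight. They were exposed to 1 or 20 μM compound for 24 h. MTS reagent was then added for 2 h and absorbance read at 490 nm. Viability is % of untreated control wells.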
row,Structure (SMILES),Activity
1,COc1ccc(CN(CC(=O)NC(CCCCN)C(=O)NC(CCCCN)C(=O)NC(CCSC)C(=O)NCCCCC(NC(=O)C(CCSC)NC(=O)C(CCCCN)NC(=O)C(CCCCN)NC(=O)CN(Cc2ccc(OC)cc2)C(=O)CN(Cc2ccc(OC)cc2)C(=O)CN(C(=O)CN(Cc2ccc3c(c2)OCO3)C(=O)CNC(C)c2ccccc2)C(C)c2ccccc2)C(N)=O)C(=O)CN(Cc2ccc(OC)cc2)C(=O)CN(C(=O)CN(Cc2ccc3c(c2)OCO3)C(=O)CNC(C)c2ccccc2)C(C)c2ccccc2)cc1 (stereo not drawn) (I: H-[X3][Gly(N-piperonyl)][X3][N(4-MeOBn)Gly][N(4-MeOBn)Gly]KKMK-NH2 / II: H-[X3][Gly(N-piperonyl)][X3][N(4-MeOBn)Gly][N(4-MeOBn)Gly]KKM; amide I:9-II:C; configuration not given here),Active
2,COc1ccc(CN(CC(=O)N(CCc2ccccc2)CC(=O)NC(CCCCN)C(=O)NC(CCCCN)C(=O)NC(CCSC)C(=O)NCCCCC(NC(=O)C(CCSC)NC(=O)C(CCCCN)NC(=O)C(CCCCN)NC(=O)CN(CCc2ccccc2)C(=O)CN(Cc2ccc(OC)cc2)C(=O)CN(C(=O)CN(Cc2ccc3c(c2)OCO3)C(=O)CNC(C)c2ccccc2)C(C)c2ccccc2)C(N)=O)C(=O)CN(C(=O)CN(Cc2ccc3c(c2)OCO3)C(=O)CNC(C)c2ccccc2)C(C)c2ccccc2)cc1 (stereo not drawn) (I: H-[X3][Gly(N-piperonyl)][X3][N(4-MeOBn)Gly][Gly(NCH2CH2Ph)]KKMK-NH2 / II: H-[X3][Gly(N-piperonyl)][X3][N(4-MeOBn)Gly][Gly(NCH2CH2Ph)]KKM; amide I:9-II:C; configuration not given here),Active
3,"COc1ccc(CN(CC(=O)N(CCc2ccc(OC)c(OC)c2)CC(=O)NC(CCCCN)C(=O)NC(CCCCN)C(=O)NC(CCSC)C(=O)NCCCCC(NC(=O)C(CCSC)NC(=O)C(CCCCN)NC(=O)C(CCCCN)NC(=O)CN(CCc2ccc(OC)c(OC)c2)C(=O)CN(Cc2ccc(OC)cc2)C(=O)CN(C(=O)CN(Cc2ccc3c(c2)OCO3)C(=O)CNC(C)c2ccccc2)C(C)c2ccccc2)C(N)=O)C(=O)CN(C(=O)CN(Cc2ccc3c(c2)OCO3)C(=O)CNC(C)c2ccccc2)C(C)c2ccccc2)cc1 (stereo not drawn) (I: H-[X3][Gly(N-piperonyl)][X3][N(4-MeOBn)Gly][N(3,4-(MeO)2phenethyl)Gly]KKMK-NH2 / II: H-[X3][Gly(N-piperonyl)][X3][N(4-MeOBn)Gly][N(3,4-(MeO)2phenethyl)Gly]KKM; amide I:9-II:C; configuration not given here)",Active
4,COc1ccc(CN(CC(=O)N(CC(=O)NC(CCCCN)C(=O)NC(CCCCN)C(=O)NC(CCSC)C(=O)NCCCCC(NC(=O)C(CCSC)NC(=O)C(CCCCN)NC(=O)C(CCCCN)NC(=O)CN(Cc2ccc(Cl)cc2)C(=O)CN(Cc2ccc(OC)cc2)C(=O)CN(C(=O)CN(Cc2ccc3c(c2)OCO3)C(=O)CNC(C)c2ccccc2)C(C)c2ccccc2)C(N)=O)Cc2ccc(Cl)cc2)C(=O)CN(C(=O)CN(Cc2ccc3c(c2)OCO3)C(=O)CNC(C)c2ccccc2)C(C)c2ccccc2)cc1 (stereo not drawn) (I: H-[X3][Gly(N-piperonyl)][X3][N(4-MeOBn)Gly][Gly(Nα-4-Cl-benzyl)]KKMK-NH2 / II: H-[X3][Gly(N-piperonyl)][X3][N(4-MeOBn)Gly][Gly(Nα-4-Cl-benzyl)]KKM; amide I:9-II:C; configuration not given here),Active
5,COc1ccc(CN(CC(=O)NC(CC(C)C)C(=O)NC(CCCCN)C(=O)NC(CCCCN)C(=O)NC(CCSC)C(=O)NCCCCC(NC(=O)C(CCSC)NC(=O)C(CCCCN)NC(=O)C(CCCCN)NC(=O)C(CC(C)C)NC(=O)CN(Cc2ccc(OC)cc2)C(=O)CN(C(=O)CN(Cc2ccc3c(c2)OCO3)C(=O)CNC(C)c2ccccc2)C(C)c2ccccc2)C(N)=O)C(=O)CN(C(=O)CN(Cc2ccc3c(c2)OCO3)C(=O)CNC(C)c2ccccc2)C(C)c2ccccc2)cc1 (stereo not drawn) (I: H-[X3][Gly(N-piperonyl)][X3][N(4-MeOBn)Gly]LKKMK-NH2 / II: H-[X3][Gly(N-piperonyl)][X3][N(4-MeOBn)Gly]LKKM; amide I:9-II:C; configuration not given here),Active
6,COc1ccc(CN(CC(=O)N(CCc2ccc(Cl)cc2)CC(=O)NC(CCCCN)C(=O)NC(CCCCN)C(=O)NC(CCSC)C(=O)NCCCCC(NC(=O)C(CCSC)NC(=O)C(CCCCN)NC(=O)C(CCCCN)NC(=O)CN(CCc2ccc(Cl)cc2)C(=O)CN(Cc2ccc(OC)cc2)C(=O)CN(C(=O)CN(Cc2ccc3c(c2)OCO3)C(=O)CNC(C)c2ccccc2)C(C)c2ccccc2)C(N)=O)C(=O)CN(C(=O)CN(Cc2ccc3c(c2)OCO3)C(=O)CNC(C)c2ccccc2)C(C)c2ccccc2)cc1 (stereo not drawn) (I: H-[X3][Gly(N-piperonyl)][X3][N(4-MeOBn)Gly][Gly(N-CH2CH2C6H4-4Cl)]KKMK-NH2 / II: H-[X3][Gly(N-piperonyl)][X3][N(4-MeOBn)Gly][Gly(N-CH2CH2C6H4-4Cl)]KKM; amide I:9-II:C; configuration not given here),Active
7,COc1ccc(CN(CC(=O)N(CCNC(C)=O)CC(=O)NC(CCCCN)C(=O)NC(CCCCN)C(=O)NC(CCSC)C(=O)NCCCCC(NC(=O)C(CCSC)NC(=O)C(CCCCN)NC(=O)C(CCCCN)NC(=O)CN(CCNC(C)=O)C(=O)CN(Cc2ccc(OC)cc2)C(=O)CN(C(=O)CN(Cc2ccc3c(c2)OCO3)C(=O)CNC(C)c2ccccc2)C(C)c2ccccc2)C(N)=O)C(=O)CN(C(=O)CN(Cc2ccc3c(c2)OCO3)C(=O)CNC(C)c2ccccc2)C(C)c2ccccc2)cc1 (stereo not drawn) (I: H-[X3][Gly(N-piperonyl)][X3][N(4-MeOBn)Gly][N(CH2CH2NHAc)Gly]KKMK-NH2 / II: H-[X3][Gly(N-piperonyl)][X3][N(4-MeOBn)Gly][N(CH2CH2NHAc)Gly]KKM; amide I:9-II:C; configuration not given here),Active
8,COc1ccc(CN(CC(=O)NC(C)C(=O)NC(CCCCN)C(=O)NC(CCCCN)C(=O)NC(CCSC)C(=O)NCCCCC(NC(=O)C(CCSC)NC(=O)C(CCCCN)NC(=O)C(CCCCN)NC(=O)C(C)NC(=O)CN(Cc2ccc(OC)cc2)C(=O)CN(C(=O)CN(Cc2ccc3c(c2)OCO3)C(=O)CNC(C)c2ccccc2)C(C)c2ccccc2)C(N)=O)C(=O)CN(C(=O)CN(Cc2ccc3c(c2)OCO3)C(=O)CNC(C)c2ccccc2)C(C)c2ccccc2)cc1 (stereo not drawn) (I: H-[X3][Gly(N-piperonyl)][X3][N(4-MeOBn)Gly]AKKMK-NH2 / II: H-[X3][Gly(N-piperonyl)][X3][N(4-MeOBn)Gly]AKKM; amide I:9-II:C; configuration not given here),Active
9,COCCN(CC(=O)NC(CCCCN)C(=O)NC(CCCCN)C(=O)NC(CCSC)C(=O)NCCCCC(NC(=O)C(CCSC)NC(=O)C(CCCCN)NC(=O)C(CCCCN)NC(=O)CN(CCOC)C(=O)CN(Cc1ccc(OC)cc1)C(=O)CN(C(=O)CN(Cc1ccc2c(c1)OCO2)C(=O)CNC(C)c1ccccc1)C(C)c1ccccc1)C(N)=O)C(=O)CN(Cc1ccc(OC)cc1)C(=O)CN(C(=O)CN(Cc1ccc2c(c1)OCO2)C(=O)CNC(C)c1ccccc1)C(C)c1ccccc1 (stereo not drawn) (I: H-[X3][Gly(N-piperonyl)][X3][N(4-MeOBn)Gly][Nme]KKMK-NH2 / II: H-[X3][Gly(N-piperonyl)][X3][N(4-MeOBn)Gly][Nme]KKM; amide I:9-II:C; configuration not given here),Active
10,C=CCN(CC(=O)NC(CCCCN)C(=O)NC(CCCCN)C(=O)NC(CCSC)C(=O)NCCCCC(NC(=O)C(CCSC)NC(=O)C(CCCCN)NC(=O)C(CCCCN)NC(=O)CN(CC=C)C(=O)CN(Cc1ccc(OC)cc1)C(=O)CN(C(=O)CN(Cc1ccc2c(c1)OCO2)C(=O)CNC(C)c1ccccc1)C(C)c1ccccc1)C(N)=O)C(=O)CN(Cc1ccc(OC)cc1)C(=O)CN(C(=O)CN(Cc1ccc2c(c1)OCO2)C(=O)CNC(C)c1ccccc1)C(C)c1ccccc1 (stereo not drawn) (I: H-[X3][Gly(N-piperonyl)][X3][N(4-MeOBn)Gly][NAllylGly]KKMK-NH2 / II: H-[X3][Gly(N-piperonyl)][X3][N(4-MeOBn)Gly][NAllylGly]KKM; amide I:9-II:C; configuration not given here),Active
11,COc1ccc(CN(CC(=O)NC(C(=O)NC(CCCCN)C(=O)NC(CCCCN)C(=O)NC(CCSC)C(=O)NCCCCC(NC(=O)C(CCSC)NC(=O)C(CCCCN)NC(=O)C(CCCCN)NC(=O)C(NC(=O)CN(Cc2ccc(OC)cc2)C(=O)CN(C(=O)CN(Cc2ccc3c(c2)OCO3)C(=O)CNC(C)c2ccccc2)C(C)c2ccccc2)C(C)C)C(N)=O)C(C)C)C(=O)CN(C(=O)CN(Cc2ccc3c(c2)OCO3)C(=O)CNC(C)c2ccccc2)C(C)c2ccccc2)cc1 (stereo not drawn) (I: H-[X3][Gly(N-piperonyl)][X3][N(4-MeOBn)Gly]VKKMK-NH2 / II: H-[X3][Gly(N-piperonyl)][X3][N(4-MeOBn)Gly]VKKM; amide I:9-II:C; configuration not given here),Active
12,C#CCN(CC(=O)NC(CCCCN)C(=O)NC(CCCCN)C(=O)NC(CCSC)C(=O)NCCCCC(NC(=O)C(CCSC)NC(=O)C(CCCCN)NC(=O)C(CCCCN)NC(=O)CN(CC#C)C(=O)CN(Cc1ccc(OC)cc1)C(=O)CN(C(=O)CN(Cc1ccc2c(c1)OCO2)C(=O)CNC(C)c1ccccc1)C(C)c1ccccc1)C(N)=O)C(=O)CN(Cc1ccc(OC)cc1)C(=O)CN(C(=O)CN(Cc1ccc2c(c1)OCO2)C(=O)CNC(C)c1ccccc1)C(C)c1ccccc1 (stereo not drawn) (I: H-[X3][Gly(N-piperonyl)][X3][N(4-MeOBn)Gly][Gly(N-propargyl)]KKMK-NH2 / II: H-[X3][Gly(N-piperonyl)][X3][N(4-MeOBn)Gly][Gly(N-propargyl)]KKM; amide I:9-II:C; configuration not given here),Active
13,COc1ccc(CN(CC(=O)N(CC(=O)NC(CCCCN)C(=O)NC(CCCCN)C(=O)NC(CCSC)C(=O)NCCCCC(NC(=O)C(CCSC)NC(=O)C(CCCCN)NC(=O)C(CCCCN)NC(=O)CN(C(=O)CN(Cc2ccc(OC)cc2)C(=O)CN(C(=O)CN(Cc2ccc3c(c2)OCO3)C(=O)CNC(C)c2ccccc2)C(C)c2ccccc2)C2CCCC2)C(N)=O)C2CCCC2)C(=O)CN(C(=O)CN(Cc2ccc3c(c2)OCO3)C(=O)CNC(C)c2ccccc2)C(C)c2ccccc2)cc1 (stereo not drawn) (I: H-[X3][Gly(N-piperonyl)][X3][N(4-MeOBn)Gly][Gly(N-cPent)]KKMK-NH2 / II: H-[X3][Gly(N-piperonyl)][X3][N(4-MeOBn)Gly][Gly(N-cPent)]KKM; amide I:9-II:C; configuration not given here),Active
